The text below walks through data of PMC7847313 (Journal of natural products, 2018).

Molecules are shown by their SMILES. Where two headings read alike, the source gives them in different places. *1 amine or outer side, *2 acyl side, *3 side chain or, on linkers, in order; H or OH if unused. Where a SMILES comes first, the peptide text is derived from it. Bridges are numbered along the chain shown (N, C = ends). [ ]: non-standard residue; d: D form. The star is where a group is joined. Ahp(3S,6R)alloIle = CC[C@@H](C)[C@@H](C(=O)[*:2])N1C(=O)[C@@H](N[*:1])CC[C@H]1O; Propanoyl(2R-OMe,3-OSO3H) = CO[C@H](COS(=O)(=O)O)C(=O)*; NMeTyr(3-Br,OMe) = CN[C@@H](Cc1ccc(OC)c(Br)c1)C(=O)O; Cit = NC(=O)NCCC[C@H](N)C(=O)O; Butyryl = CCCC(=O)*

In general, IC50 refers to the concentration needed to halve the response being measured.

The target in data set [1] is T1, chymotrypsin (Bos taurus, UniProt P00766). Description: Chymotrypsin assay. The format is biochemical. Put shortly:
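Enzyme (4 units/mL, in cold 1 mM HCl) and BTEE (1.18 mM) in 80 mM Tris-HCl, pH 7.8, made fresh. BTEE, buffer, CaCl2 and test compound (MeOH dilution series; MeOH blank) were equilibrated at 25 °C, then enzyme added last. A256 followed continuously: 3 min uninhibited, 30 s intervals with inhibitor. Activity in BTEE units/mL; IC50 by nonlinear regression.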

The conditions of data set [2]: cited from earlier work.
Data set [3] relates to Vibrio cholerae secreted serine protease activity. To be noted: as low as in cultures of T2S mutants, averaged; cited from earlier work.
The subject of data set [4] is neuro-2a neuroblastoma cells. To be noted: read-out: IC50 neuro-2a neuroblastoma cells; cited from earlier work.
The target of data set [5] is T1, chymotrypsin. As to conditions: cited from earlier work.
The subject of data set [6] is NCI-H460 lung cancer cells. As to conditions: cited from earlier work.

Compound `CC[C@@H](C)[C@H]1C(=O)N(C)[C@@H](Cc2ccc(OC)c(Br)c2)C(=O)N[C@@H]([C@@H](C)CC)C(=O)O[C@H](C)[C@H](NC(=O)[C@H](NC(=O)[C@H](O)COS(=O)(=O)O)C(C)C)C(=O)N[C@@H](CCCCN)C(=O)N[C@H]2CC[C@@H](O)N1C2=O` [Jizanpeptin A (1), Jizanpeptin A] yielded an IC50 at chymotrypsin [1] of over 10 µM. For `CC[C@@H](C)[C@H]1C(=O)N(C)[C@@H](Cc2ccc(OC)c(Br)c2)C(=O)N[C@@H]([C@@H](C)CC)C(=O)O[C@H](C)[C@H](NC(=O)[C@H](NC(=O)[C@@H](COS(=O)(=O)O)OC)C(C)C)C(=O)N[C@@H](CCCCN)C(=O)N[C@H]2CC[C@@H](O)N1C2=O` [Jizanpeptin B (2), Jizanpeptin B], the concentration for half-maximal inhibition (IC50) against chymotrypsin [1] was over 10 µM. For the compound `CC[C@@H](C)[C@H]1C(=O)N(C)[C@@H](Cc2ccc(OC)c(Br)c2)C(=O)N[C@@H]([C@@H](C)CC)C(=O)O[C@H](C)[C@H](NC(=O)[C@@H](NC(=O)[C@@H](COS(=O)(=O)O)OC)C(C)C)C(=O)N[C@@H](CCCCN)C(=O)N[C@H]2CC[C@@H](O)N1C2=O` [Jizanpeptin C (3), Jizanpeptin C], at chymotrypsin [1] (standardized assay conditions, up to 10 μM), the “efficacy as a chymotrypsin inhibitor” value was “full efficacy”.

As to `CC[C@@H](C)[C@H]1C(=O)N(C)[C@@H](Cc2ccc(OC)c(Br)c2)C(=O)N[C@@H]([C@@H](C)CC)C(=O)O[C@H](C)[C@H](NC(=O)[C@@H](NC(=O)[C@@H](COS(=O)(=O)O)OC)[C@@H](C)CC)C(=O)N[C@@H](CCCCN)C(=O)N[C@H]2CC[C@@H](O)N1C2=O` [Jizanpeptin D (4), Jizanpeptin D] ({Propanoyl(2R-OMe,3-OSO3H)}-ITK[Ahp(3S,6R)alloIle][NMeTyr(3-Br,OMe)]I; ester 2-C), the IC50 against chymotrypsin [1] is over 10 µM.

As to `CC[C@@H](C)[C@H]1C(=O)N(C)[C@@H](Cc2ccc(OC)c(Br)c2)C(=O)N[C@@H]([C@@H](C)CC)C(=O)O[C@H](C)[C@H](NC(=O)[C@H](NC(=O)[C@@H](COS(=O)(=O)O)OC)C(C)C)C(=O)N[C@@H](CCCNC(=N)N)C(=O)N[C@H]2CC[C@@H](O)N1C2=O` [Jizanpeptin E (5), Jizanpeptin E], the IC50 on chymotrypsin [1] was over 10 µM. As to `C/C=C1/NC(=O)C(NC(=O)C(NC(=O)C(CO)OC)C(C)C)C(C)OC(=O)C(C(C)C)NC(=O)C(Cc2ccccc2)N(C)C(=O)C(Cc2ccccc2)N2C(=O)C(CCC2O)NC1=O` (stereo not drawn) [dolastatin 13], in data set [2] (terminal Gac), the “cytotoxicity” value is on record as “nanomolar cytotoxicity”. Regarding `CC(=O)N[C@@H](CC(C)C)C(=O)N[C@@H](CC(C)C)C(=O)N[C@H](C=O)CCCNC(=N)N` [leupeptin], the “reduction in fluorescence, positive control” value in data set [3] is on record as 93%. Turning to `C/C=C1\NC(=O)[C@@H](NC(=O)[C@H](CCc2ccc(O)cc2)NC(=O)[C@H](C)NC(=O)[C@H](O)COS(=O)(=O)O)[C@@H](C)OC(=O)[C@H](C(C)C)NC(=O)[C@H](Cc2ccc(O)cc2)N(C)C(=O)[C@H](Cc2ccccc2)N2C(=O)[C@H](CC[C@H]2O)NC1=O` [lyngbyastatin 4], the “cytotoxicity” value in data set [2] (terminal Gac-sulfate) is “no cytotoxicity”.

As for `CCCC(=O)N[C@H](CCC(N)=O)C(=O)N[C@@H]1C(=O)N[C@@H](CCCNC(N)=O)C(=O)N[C@H]2CC[C@@H](O)N(C2=O)[C@@H]([C@H](C)CC)C(=O)N(C)[C@@H](Cc2ccc(OC)c(Br)c2)C(=O)N[C@@H](C(C)C)C(=O)O[C@@H]1C` [symplocamide A] (Butyryl-[dQ]T[Cit][Ahp(3S,6R)alloIle][NMeTyr(3-Br,OMe)]V; ester 2-C), the IC50 is 0.029 µM in data set [4] and 0.04 µM in data set [6] (read-out: IC50 NCI-H460 lung cancer cells). Further, on chymotrypsin [5], the “selectivity chymotrypsin over trypsin” value is “greater selectivity for chymotrypsin over trypsin”. In addition, in data set [6], the “cytotoxicity to NCI-H460 lung cancer cells” value is given as “remarkably cytotoxic”.
